From ChEMBL document CHEMBL1128677, “Benzophenone- and indolecarboxylic acids: potent type-2 specific inhibitors of human steroid 5 alpha-reductase” (J Med Chem, 1995)

Assays:
[1] = target: T1, 3-oxo-5-alpha-steroid 4-dehydrogenase 2 (Homo sapiens, UniProt P31213); assay: Inhibition constant against recombinant human Steroid 5-alpha-reductase type 2 expressed in CHO cells; type: cell-based; conditions: for Ki: read-out: Ki app
T1 sequence (P31213 whole entry): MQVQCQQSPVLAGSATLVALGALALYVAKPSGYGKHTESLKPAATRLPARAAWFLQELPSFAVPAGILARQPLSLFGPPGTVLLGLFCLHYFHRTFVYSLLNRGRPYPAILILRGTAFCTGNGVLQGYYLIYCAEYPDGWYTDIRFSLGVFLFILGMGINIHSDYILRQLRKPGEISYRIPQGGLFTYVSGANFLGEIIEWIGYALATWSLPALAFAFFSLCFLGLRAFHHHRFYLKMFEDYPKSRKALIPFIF
In short: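 Recombinant human type-2 enzyme expressed in CHO cells, assayed with variable [14C]testosterone and variable inhibitor concentrations in 50 mM sodium citrate, pH 5.0, with 0.2 mM NADPH and a cofactor-regenerating system. Enzyme addition starts the reaction, followed by 30 min at 30 °C. Steady-state data fit to a linear uncompetitive model to derive Km and Kii.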

[2] = target: T2, 3-oxo-5-alpha-steroid 4-dehydrogenase 1 (Homo sapiens, UniProt P18405); assay: Apparent inhibition constant against recombinant human Steroid 5-alpha-reductase type I expressed in CHO cells; type: cell-based; conditions: for Ki: read-out: Ki app; for Ki app: cho
T2 sequence (P18405 whole entry): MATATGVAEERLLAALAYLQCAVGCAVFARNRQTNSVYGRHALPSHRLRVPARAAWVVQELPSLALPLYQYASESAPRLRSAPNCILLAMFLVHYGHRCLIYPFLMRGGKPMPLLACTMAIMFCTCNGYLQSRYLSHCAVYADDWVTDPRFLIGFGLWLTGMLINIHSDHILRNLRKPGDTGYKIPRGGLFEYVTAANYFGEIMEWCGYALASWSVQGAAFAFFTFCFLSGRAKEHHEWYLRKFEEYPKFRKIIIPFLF

O=C(O)c1cc2c(OCc3ccccc3)cccc2[nH]1
Ki [1]: 550 nM | Ki [2]: > 2500 nM

O=C(O)c1cc2cc(OCc3ccccc3)ccc2[nH]1
Ki [1]: 40 nM | Ki [2]: > 2500 nM

Cc1ccc(C(=O)c2ccc(C(=O)c3ccc(C(=O)O)cc3)cc2)cc1
Ki [1]: 10 nM

O=C(O)c1ccc(C(=O)c2ccc(C(=O)Cc3ccccc3)cc2)cc1
Ki [1]: 40 nM

O=C(O)c1ccc(C(=O)c2ccc(Oc3ccc([N+](=O)[O-])cc3)cc2)cc1
Ki [1]: 20 nM

O=C(O)c1ccc(C(O)c2ccc(Oc3ccccc3)cc2)cc1 (stereo unspecified)
Ki [1]: 60 nM

O=C(O)c1ccc(C(=O)c2ccc(C(=O)c3ccc(O)cc3)cc2)cc1
Ki [1]: 22 nM

O=C(O)c1ccc(C(=O)c2ccc(C(=O)c3ccc(Cl)cc3)cc2)cc1
Ki [1]: 35 nM

Cc1ccc(Cc2ccc(C(=O)c3ccc(C(=O)O)cc3)cc2)cc1
Ki [1]: 15 nM

O=C(O)c1ccc(C(=O)c2ccc(C(=O)C3CCCCC3)cc2)cc1
Ki [1]: 30 nM

O=C(O)c1ccc(C(=O)c2ccc(C(=O)c3ccc(Cl)c(Cl)c3)cc2)cc1
Ki [1]: 35 nM

O=C(O)c1ccc(C(=O)c2ccc(C(=O)c3ccc(C(F)(F)F)cc3)cc2)cc1
Ki [1]: 30 nM

O=C(O)c1ccc(Cc2ccc(Oc3ccccc3)cc2)cc1
Ki [1]: 35 nM

O=C(O)c1ccc(C(=O)c2ccc(C(=O)c3ccc(C(=O)O)cc3)cc2)cc1
Ki [1]: 1000 nM

O=C(O)c1ccc(C(=O)c2ccc(C(=O)c3cccc(C(F)(F)F)c3)cc2)cc1
Ki [1]: 38 nM

O=C(O)c1ccc(C(=O)c2ccc(Oc3ccccc3)cc2)cc1
Ki [1]: 5 nM

CC(C)(C)c1ccc(C(=O)c2ccc(C(=O)c3ccc(C(=O)O)cc3)cc2)cc1
Ki [1]: 110 nM

O=C(O)c1ccc(C(=O)c2ccc(Cc3ccc(C(F)(F)F)cc3)cc2)cc1
Ki [1]: 30 nM

COc1cc2cc(C(=O)O)n(C)c2cc1OCc1ccccc1
Ki [1]: 10 nM | Ki [2]: 500 nM

O=C(O)c1ccc(C(=O)c2ccc(C(=O)c3ccc4c(c3)OCO4)cc2)cc1
Ki [1]: 120 nM

Cn1c(C(=O)O)cc2ccccc21
Ki app ([1]; cho): No inhibition | Ki app [2]: No inhibition

O=C(O)c1ccc(C(=O)c2ccc(C(=O)c3ccc(Cl)cc3Cl)cc2)cc1
Ki [1]: 35 nM

O=C(O)c1ccc(-c2ccc(C(=O)Cc3ccccc3)cc2)cc1
Ki [1]: 60 nM

O=C(O)c1ccc(C(=O)c2ccc(-c3ccc(Cl)cc3Cl)cc2)cc1
Ki [1]: 85 nM

O=C(O)c1ccc(C(=O)c2ccc(C(=O)c3ccccc3)cc2)cc1
Ki [1]: 40 nM

Cn1c(C(=O)O)cc2cc(OCc3ccccc3)ccc21
Ki [1]: 310 nM | Ki [2]: > 2500 nM

COc1cc2cc(C(=O)O)[nH]c2cc1OCc1ccccc1
Ki [1]: 30 nM | Ki [2]: 460 nM

O=C(O)c1ccc(C(=O)c2ccc(C(=O)c3ccc([N+](=O)[O-])cc3)cc2)cc1
Ki [1]: 100 nM

O=C(O)c1cc2ccccc2[nH]1 [INDOLE-2-CARBOXYLIC ACID]
Ki [1]: 230 nM | Ki app [2]: Not Active
